Furin inh – blocks human furin protease activity; P09958; purified furin, fluorogenic substrate cleavage; inhibition, % at 20 µM or 30 µM; 220,000 compounds, 0.061% hits; AID 463115; in the data active = inhibition above about 25%
Thrombin inh – inhibitors of human thrombin; AID 1046; P00734; 220,000 compounds, 0.26% hits; alpha-thrombin, Boc-VPR-AMC fluorogenic substrate cleavage; inhibition, % at 5 µM;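 active = inhibition at or above 40%; inactive = inhibition below 40%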
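System – human alpha-thrombin protein · Reagent – Boc-VPR-AMC substrate, 15 µM final · Compound – 5 µM single dose in 0.2% DMSO · Schedule – reaction at room temperature · Technique – AMC fluorescence at 355 nm excitation and 460 nm emission · Read-out basis – % inhibition relative to enzyme controls and enzyme-free blanks · Control set – no-compound enzyme wells and no-enzyme blanks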
FXIIa inh 1536 – blocks human coagulation factor XIIa protease activity | P00748 | purified FXIIa, Boc-QGR-AMC fluorogenic substrate, 2 h | inhibition, % at 5 µM | 220,000 compounds, 0.3% hits; in the data active = inhibition above about 40%
Target sequence (P00748 20-372 limits assumed): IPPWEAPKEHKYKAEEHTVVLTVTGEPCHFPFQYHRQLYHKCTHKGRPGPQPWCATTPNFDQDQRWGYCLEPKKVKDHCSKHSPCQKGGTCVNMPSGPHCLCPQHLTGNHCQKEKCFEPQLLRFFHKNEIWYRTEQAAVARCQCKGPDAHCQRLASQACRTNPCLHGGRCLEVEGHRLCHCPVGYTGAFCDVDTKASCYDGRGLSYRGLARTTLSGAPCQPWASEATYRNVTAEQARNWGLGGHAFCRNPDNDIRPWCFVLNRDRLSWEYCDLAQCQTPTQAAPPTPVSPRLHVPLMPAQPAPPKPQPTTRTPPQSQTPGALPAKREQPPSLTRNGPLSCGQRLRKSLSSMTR
Target sequence (P00748 373-615 limits assumed): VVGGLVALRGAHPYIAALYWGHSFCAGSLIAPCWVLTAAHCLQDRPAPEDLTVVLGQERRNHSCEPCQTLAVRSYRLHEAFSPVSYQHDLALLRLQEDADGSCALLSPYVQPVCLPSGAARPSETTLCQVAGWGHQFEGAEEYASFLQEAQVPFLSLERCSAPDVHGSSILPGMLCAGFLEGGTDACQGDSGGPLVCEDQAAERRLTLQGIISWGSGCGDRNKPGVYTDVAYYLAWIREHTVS
FXIa inh – factor XIa (human) inhibition; P03951; purified FXIa, Boc-Glu-Ala-Arg-AMC fluorogenic substrate; inhibition, % at 5 µM; 220,000 compounds, 0.14% hits;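 active = inhibition of at least 40%; inactive = inhibition below 40%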;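 note: fluorescence of freed AMC excited at 355 nm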
hK5 inh – blocks human kallikrein 5 protease activity | Q9Y337 | recombinant hK5, fluorogenic AMC substrate cleavage | inhibition, % at 5 µM | 210,000 compounds, 0.59% hits | AID 873;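 active = inhibition of 40% or more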
Large screens that a line does not name were inactive. An excerpt weighted towards active compounds, which were near 1.1% of everything screened.

CCC1CCc2[nH]nc(C(=O)O)c2C1 (stereo not drawn)	none
CCOc1ccc(N2C(=O)CS/C2=N/NC(=O)COc2ccc3ccccc3c2)cc1	none
COc1cccc(NC(=S)N(CCCN2CCCC2)Cc2ccco2)c1	Thrombin inh 95
Cc1ccc(C(=O)N2C(CC(=O)Nc3ccc(Cl)cc3)C(=O)NC3CCCCC32)cc1 (stereo not drawn)	Thrombin inh 50
CC(C)(CO)NC(=S)NCc1ccco1	hK5 inh 100
O=C(NC(Cc1ccccc1)C(=O)O)OCc1ccccc1 (stereo not drawn)	none
Cc1cc(C)c2nc3nc(C)c(C)cc3c(N)c2c1	none
Cc1ccc2nc(-c3cccnc3)cc(C(=O)Nc3ccc(F)cc3C)c2c1	none
O=C(Cc1cccs1)Nc1nnc(Cc2ccc(F)cc2)s1	hK5 inh 77
Cc1nn(C)c(=S)n1-c1ccc(Cl)cc1	hK5 inh 44
O=C(c1ccc(F)cc1)C1CCN(C(=S)NCC2CCCO2)CC1 (stereo not drawn)	none
O=C1CCCC/C1=C\Nc1ccc(C(=O)O)c(O)c1	none
O=C1C[C@H]2[C@H](CO)[C@@H](OC(=O)c3ccc(-c4ccccc4)cc3)C[C@H]2O1	hK5 inh 72
COc1cc(OC)cc(-n2nnnc2SCC(=O)Nc2ccc(C(C)=O)cc2)c1	Thrombin inh 89
Cc1ccc(C(=O)c2cc3c(cc2N)OCCO3)cc1	none
CCn1c(CN2CCN(Cc3ccc(C)cc3)C(CCO)C2)nc2ccccc21 (stereo not drawn)	none
CC1(C)CC2CC(C)(CN2C(=O)Cc2ccccc2)C1 (stereo not drawn)	none
CNC(=O)/C(C#N)=C/c1cc(C)n(-c2ccc(N3CCOCC3)cc2)c1C	hK5 inh 44
Cc1ccc(C(=O)NCC(=O)OC(C)C(=O)Nc2ccc(N3CCOCC3)cc2)s1 (stereo not drawn)	FXIIa inh 1536 82, FXIa inh 44, hK5 inh 77
Cc1ccc2c(c1)c1c3n2CCCNC3CCC1 (stereo not drawn)	Thrombin inh 41
COc1ccc(S(=O)(=O)n2nc(OC(=O)c3ccccc3)cc2N)cc1	hK5 inh 51
O=C1c2ccccc2C(=O)N1CCN1CCCCC1	hK5 inh 51
COc1ccc(OCCCc2c(C)n[nH]c2C)cc1	hK5 inh 55
CCN=C1SCC(=O)N1c1ccc(OC)cc1	hK5 inh 44
S=C(NCc1cccs1)NCC1CCCO1 (stereo not drawn)	Thrombin inh 60
CC(=O)Nc1cccc(C(=O)OCc2ccccc2)c1	hK5 inh 82
CCC(=O)Nc1ccc(NC(=O)CSc2nnnn2CC)cc1C	hK5 inh 72
COc1cc(CNc2ncn[nH]2)ccc1OCc1cccc(C)c1	none (no result: hK5 inh)
CC(C)OC(=O)c1cccc(NC(=O)CSc2nnc(N)s2)c1	FXIIa inh 1536 103
Cc1ccc(N=C(N)N=C(N)N)c(C)c1	none
Cc1n[nH]c(C)c1CCC(=O)N/N=C/c1cccs1	FXIIa inh 1536 48, hK5 inh 69
CC(Sc1ccsc1[N+](=O)[O-])C(=O)N1CCN(c2ccccn2)CC1 (stereo not drawn)	none (no result: Thrombin inh)
Cc1cc(C)nc(NC(=NCCc2c[nH]c3ccccc23)NC(=O)Nc2cccc([N+](=O)[O-])c2)n1	none
O=C(CN(Cc1ccco1)C(=O)Cn1nnc(-c2cccs2)n1)NCC1CCCO1 (stereo not drawn)	none
CC1(C)CC(=O)C(C=Nc2ccccc2C(=O)O)=C(O)C1	none
CCSc1ccccc1C(=O)NCCCn1ccnc1	hK5 inh 43
Fc1ccccc1N1CCN(Cc2nc(-c3ccc(Cl)cc3Cl)no2)CC1	hK5 inh 56
CC(C)c1ccc(CN(C)CC(O)c2ccccc2)cc1 (stereo not drawn)	none
CCOC(=O)c1c(Nc2ccccc2OCCOC)n[nH]c1C	none
Cc1cc(/C=C(\C#N)C(=O)Nc2ccc(Cl)cc2)c(C)n1-c1ccc(N2CCOCC2)c([N+](=O)[O-])c1	none
CCOC(=O)C(C(=O)NCc1cccc(OC)c1)c1ncc(C(F)(F)F)cc1Cl (stereo not drawn)	FXIIa inh 1536 45
Cc1cccc(-n2c(O)c(C=Nc3ccc(O)cc3)c3ccccc3c2=O)n1	none
CSc1ncccc1C(=O)N1CCCC(CCC(=O)NCc2ccc(F)c(F)c2)C1 (stereo not drawn)	none
COc1ccc(NC(=O)CSc2nnnn2-c2ccc(OC)cc2)cc1	none
COc1ccc(S(=O)(=O)n2nc(OC(=O)c3ccncc3)cc2N)cc1	none
Cc1cc(NC(=O)CS(=O)(=O)Cc2ccccc2)no1	none
COc1cc(/C=C2/SC(=S)N(c3c(C)n(C)n(-c4ccccc4)c3=O)C2=O)ccc1O	none
CS(=O)(=O)N(Cc1ccccc1)c1ccc(C(=O)NCc2ccccc2)cc1	none
CCCCOc1ccc(-c2nnn(C(C)(C)C(=O)OC)n2)cc1	hK5 inh 140
Cc1ccc(NC(=O)/C(CN(C)C)=N\O)cc1	FXIIa inh 1536 42
NC(=O)NC(=O)c1nccnc1C(=O)O	none
Cc1n[nH]c(C)c1CCC(=O)N/N=C/c1c[nH]c2ccccc12	FXIa inh 48, hK5 inh 58
Cc1cc(-c2nnc3n2N=C(c2ccc(F)cc2)CS3)n[nH]1	none
O=C(Cn1c(/C=C/c2ccccc2)nc2ccccc21)Nc1ccc(F)cc1	FXIIa inh 1536 40
O=C(COc1ccccc1C(=O)O)Nc1ccc(SC(F)F)cc1	Thrombin inh 48 (no result: hK5 inh)
Cc1ccsc1/C=N\NC(=O)CCc1c(C)n[nH]c1C	none
CSc1nc2cc3c(cc2n1C(=O)c1ccc(C)cc1)OCCO3	Thrombin inh 88, FXIa inh 67
Cc1ccc(C2=C/C(=C/c3cccnc3)C(=O)O2)c(C)c1	none
COCCCNC(=O)CS(=O)(=O)Cc1nc(-c2cccc(OC)c2)oc1C	none
Cc1nnc(NC(=O)c2oc3cc(C)c(C)cc3c2C)s1	none
S=C(NCc1ccco1)Nc1ccccc1	none
Cc1ccccc1NC(=O)C(=O)Nc1ccccc1C	none
O=C1Nc2ccc(NS(=O)(=O)c3cccs3)c3cccc1c23	none
O=C(Cc1cccs1)NCC1CCCO1 (stereo not drawn)	none
Cc1cc(C)c(S(=O)(=O)N2CCN(c3ccc([N+](=O)[O-])c(NCC4CCCO4)c3)CC2)c(C)c1 (stereo not drawn)	hK5 inh 41
CC(=O)c1sc(C(=O)O)c(-c2ccco2)c1-c1ccco1	none
CC(Sc1nncn1C)C(=O)NCc1ccc2c(c1)OCO2 (stereo not drawn)	Thrombin inh 77
CCOC(=O)C(=CNc1cccc(C)c1C)C(=O)OCC	Thrombin inh 45
COc1ccc(S(=O)(=O)n2nc(OC(=O)c3cccs3)cc2N)cc1	hK5 inh 78
O=C1C(=O)N(CCN2CCCCC2)c2ccccc21	none
Cc1nc(C)c(NC(=O)N2CCc3ccccc32)cc1NC(=O)N1CCc2ccccc21	hK5 inh 76

High-throughput results deposited in PubChem BioAssay by several laboratories.
